Measurements as given in ChEMBL document CHEMBL2034956, “Bioactive diterpenes from Callicarpa longissima” (J Nat Prod, 2012).
≈ marks a conversion by molar mass, not a printed value.

Assays:
Format in all cases: functional, cell-based
[1] = Antiinflammatory activity in human neutrophils assessed as inhibition of FMLP/CB-induced elastase release using Meo-Suc-Ala-Ala-Pro-Val-p-nitroanilide as substrate incubated for 5 mins prior to FMLP/CB-challenge by spectrophotometry; details: Neutrophil
How it was run: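 Human neutrophils isolated by dextran sedimentation and Ficoll centrifugation before elastase release measurement.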

[2] = Antiinflammatory activity in human neutrophils assessed as inhibition of FMLP/CB-induced superoxide-anion generation incubated for 5 mins prior to FMLP/CB-challenge measured after 10 mins by spectrophotometry; details: Neutrophil
How it was run: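 Human neutrophils isolated by dextran sedimentation and Ficoll centrifugation. Superoxide anion measured as superoxide dismutase-inhibitable reduction of ferricytochrome c.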

[3] = system: PC-3; test: Antiproliferative activity against human PC3 cells after 48 hrs by SRB assay; details: PC-3, 48 h
How it was run: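 Cells seeded in RPMI 1640 with 5% fetal bovine serum at 37 °C, 5% CO2. After 24 h, two plates per line TCA-fixed as time-zero reference. Compound added, then 48 h further incubation at 37 °C. Cold TCA fixation, 0.4% w/v sulforhodamine B in 1% acetic acid for 10 min, acetic acid washes, dye solubilized in 10 mM Trizma base, absorbance 515 nm. IC50 is 50% absorbance reduction versus untreated cells.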

| IC50 [1] [µg/mL] | IC50 [2] [µg/mL] | IC50 [3] [µg/mL] | Structure (SMILES) |
| --- | --- | --- | --- |
| > 10 | > 10 | – | COc1ccc(-c2oc3cc(OC)c(OC)c(O)c3c(=O)c2OC)cc1 |
| > 10 | > 10 | – | CC(C)c1ccc2c(c1)CC[C@@H](C(C)(C)O)[C@]2(C)CCC(=O)O (relative stereo) |
| > 10 | 9.31 (≈ 29.2 µM) | > 10 | C=C1CC[C@H]2C(C)(C)C(=O)CC[C@]2(C)[C@H]1CC/C(C)=C/C(=O)O |
| > 10 | 5.09 (≈ 16 µM) | > 10 | CC1=CC(=O)[C@H]2C(C)(C)CCC[C@]2(C)[C@H]1CC/C(C)=C/C(=O)O [CALLILONGISIN D] |

More lines, now with the values behind:

| Structure (SMILES) | IC50 [1] [µg/mL] | IC50 [2] [µg/mL] | IC50 [3] [µg/mL] |
| --- | --- | --- | --- |
| C=C(C)[C@@H]1CCC2=C[C@]3(C(C)C)CC[C@]2(OO3)[C@@]1(C)CCC(=O)O (relative stereo) | 4.66 (≈ 13.9 µM) | 3.14 (≈ 9.39 µM) | > 10 |
| COc1ccc(-c2oc3cc(OC)c(OC)c(O)c3c(=O)c2OC)cc1OC [ARTEMETIN] | > 10 | > 10 | – |
| C=C1C[C@@H](O)[C@H]2C(C)(C)CCC[C@]2(C)[C@H]1CC/C(C)=C/C(=O)O | > 10 | > 10 | – |
| C[C@H]1[C@H](C)CC[C@]2(C(=O)O)CC[C@]3(C)C(=CC[C@@H]4[C@@]5(C)CC[C@H](O)C(C)(C)[C@@H]5CC[C@]43C)[C@H]12 [URSOLIC ACID] | 5.21 (≈ 11.4 µM) | 2.79 (≈ 6.11 µM) | > 10 |
| C=C(C)[C@@H]1CCC2=C[C@](O)(C(C)C)CC[C@@]23OC(=O)CC[C@@]13C (relative stereo) | > 10 | > 10 | – |
